Source: ChEMBL document CHEMBL4400507, “Discovery of Novel Transient Receptor Potential Vanilloid 4 (TRPV4) Agonists as Regulators of Chondrogenic Differentiation: Identification of Quinazolin-4(3 H)-ones and in Vivo Studies on a Surgically Induced Rat Model of Osteoarthritis” (J Med Chem, 2019)
Converted amounts (≈) assume the structure as drawn. The source made the active and inactive calls. The calls are words filed in the database; no cut-off is given here.

Experiments:
[1] = biological target: T1, Transient receptor potential cation channel subfamily V member 4 (Homo sapiens, UniProt Q9HBA0); assay: Agonist activity at recombinant human TRPV4 expressed in […] cells at 10 uM by SOX9 luciferase reporter gene assay; format: cell-based
T1 sequence (Q9HBA0 whole entry): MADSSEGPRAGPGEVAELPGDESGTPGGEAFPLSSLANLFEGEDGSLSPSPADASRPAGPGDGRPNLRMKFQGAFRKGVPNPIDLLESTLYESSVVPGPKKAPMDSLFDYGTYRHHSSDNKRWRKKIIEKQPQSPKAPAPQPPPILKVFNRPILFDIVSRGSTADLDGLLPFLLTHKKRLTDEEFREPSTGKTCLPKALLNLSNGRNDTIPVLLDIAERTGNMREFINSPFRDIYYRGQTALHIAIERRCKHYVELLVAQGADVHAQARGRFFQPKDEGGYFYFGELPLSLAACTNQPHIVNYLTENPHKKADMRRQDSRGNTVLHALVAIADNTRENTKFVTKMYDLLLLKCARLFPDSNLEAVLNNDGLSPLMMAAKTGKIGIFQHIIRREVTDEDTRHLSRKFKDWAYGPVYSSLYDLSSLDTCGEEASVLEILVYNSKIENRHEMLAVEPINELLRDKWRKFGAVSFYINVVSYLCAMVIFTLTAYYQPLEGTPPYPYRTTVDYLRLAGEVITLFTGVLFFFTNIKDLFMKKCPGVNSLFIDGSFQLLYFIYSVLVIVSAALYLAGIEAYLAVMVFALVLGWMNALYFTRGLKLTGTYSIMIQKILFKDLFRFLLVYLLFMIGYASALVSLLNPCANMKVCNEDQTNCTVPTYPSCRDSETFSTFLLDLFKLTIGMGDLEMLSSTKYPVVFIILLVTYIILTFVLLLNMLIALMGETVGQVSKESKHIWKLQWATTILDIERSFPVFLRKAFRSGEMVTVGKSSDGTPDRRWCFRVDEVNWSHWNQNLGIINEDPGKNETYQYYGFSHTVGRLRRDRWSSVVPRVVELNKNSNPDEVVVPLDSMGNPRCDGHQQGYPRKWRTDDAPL
Outline: (§1)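 ATDC5 cells stably carrying a SOX9 reporter gene construct and human TRPV4 (pcDNA3.1) were seeded at 2.0 × 10^4 cells/well and treated with compound. Luciferase luminescence was measured the next day.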

[2] = biological target: T1, Transient receptor potential cation channel subfamily V member 4; assay: Agonist activity at recombinant human TRPV4 expressed in HEK293 cells assessed as increase in intracellular calcium level after 30 mins by Fura-2 AM/Pluronic F-127 probe based fluorescence assay; format: cell-based
Outline: (§2)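 HEK293 cells transiently expressing human TRPV4 were loaded with 5 µM Fura-2 AM plus 0.2% Pluronic F-127 for 30 min at 37 °C in HEPES buffer (pH 7.4, 1.8 mM CaCl2, 0.1% BSA). They were then washed and resuspended. Intracellular Ca2+ was read by Fura-2 ratio imaging (excitation 340/380 nm, emission 510 nm).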

[3] = biological target: T1, Transient receptor potential cation channel subfamily V member 4; assay: Agonist activity at recombinant human TRPV4 expressed in […] cells by SOX9 luciferase reporter gene assay; format: cell-based; outline: as §1
[4] = biological target: Transient receptor potential cation channel subfamily V member 1 (Homo sapiens) (UniProt Q8NER1); assay: Agonist activity at human TRPV1 assessed as increase in intracellular calcium level at 10 uM relative to control; format: cell-based
Sequence of Transient receptor potential cation channel subfamily V member 1 (Homo sapiens) (Q8NER1 whole entry): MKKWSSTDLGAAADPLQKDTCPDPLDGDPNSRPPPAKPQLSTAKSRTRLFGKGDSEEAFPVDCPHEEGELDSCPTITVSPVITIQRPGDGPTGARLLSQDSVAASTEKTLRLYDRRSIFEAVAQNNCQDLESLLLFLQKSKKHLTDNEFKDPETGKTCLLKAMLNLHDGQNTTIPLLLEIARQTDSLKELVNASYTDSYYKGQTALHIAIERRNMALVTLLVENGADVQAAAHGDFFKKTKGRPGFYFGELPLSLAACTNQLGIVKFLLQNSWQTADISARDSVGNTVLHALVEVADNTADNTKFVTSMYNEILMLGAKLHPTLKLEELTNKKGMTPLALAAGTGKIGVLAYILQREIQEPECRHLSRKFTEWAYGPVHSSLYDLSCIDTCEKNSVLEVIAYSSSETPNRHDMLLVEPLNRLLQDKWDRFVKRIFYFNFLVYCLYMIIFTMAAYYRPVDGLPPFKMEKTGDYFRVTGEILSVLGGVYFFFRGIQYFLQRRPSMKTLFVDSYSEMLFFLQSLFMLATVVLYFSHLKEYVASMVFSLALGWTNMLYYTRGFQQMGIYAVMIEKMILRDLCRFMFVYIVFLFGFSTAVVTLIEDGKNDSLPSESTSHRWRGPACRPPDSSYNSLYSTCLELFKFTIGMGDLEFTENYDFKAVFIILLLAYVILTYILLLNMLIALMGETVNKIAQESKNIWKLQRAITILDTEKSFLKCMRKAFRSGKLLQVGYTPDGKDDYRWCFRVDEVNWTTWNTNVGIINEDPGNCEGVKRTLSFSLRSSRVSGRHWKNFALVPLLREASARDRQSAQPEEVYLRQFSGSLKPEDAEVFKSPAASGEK

[5] = Solubility of the compound in saline; format: physicochemical
Homo sapiens [6] = organism: Homo sapiens; assay: Induction of chondrogenesis in normal human articular chondrocytes at 62.5 to 1000 nM preincubated for 30 mins followed by medium replacement and measured after 3 days by Alcian blue-staining based assay; format: functional, cell-based
Outline: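 Normal human articular chondrocytes were exposed to agonist for 30 min, then the medium was replaced and the cells cultured 3 days. They were fixed in 95% methanol and stained overnight with 0.1% Alcian blue in 0.1 N HCl. Dye was extracted with 6 M guanidine-HCl for 2 h at room temperature, and OD was read at 600 nm.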

[7] = Genotoxicity in Salmonella typhimurium by Ames test; format: toxicity; details: salmonella enterica subsp. enterica serovar typhimurium
HL-60 = assay: Cytotoxicity against human HL60 cells assessed as reduction in cell viability; format: cell-based
Outline: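 HL-60 cell viability measured with an ATP-based assay.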

[8] = Toxicity in Sprague-Dawley rat model of medial meniscal tear-induced osteoarthritis assessed as death at 5 to 10 uM administered intra-articularly into operated knee twice per week for 3 consecutive weeks and measured at week 4; details: in vivo, other
Outline: (§3)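 Eight-week-old male SD rats, housed singly, had the medial meniscus cut. One week later they were grouped by body weight. The operated knee received 50 µL saline or 0, 5 or 10 µM solution intra-articularly twice weekly for 3 weeks, starting 1 week post-surgery. Deaths and systemic signs were checked by gross visual inspection, and final body weights were recorded. Rats were euthanized at week 4.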

[9] = Drug level in rat synovial fluid lavage dosed directly in to knee joints and measured after 30 mins by LC-MS method; format: ADME, organism-based; details: in vivo, other, 0.5 h
Outline: (§4)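 Normal rats received an intra-articular knee injection. After euthanasia the joint was washed with saline and the synovial fluid lavage collected. Compound was quantified by LC-MS/MS and converted to joint concentration using the ratio of total protein in the lavage. Quantitation limits were 0.3–1 nmol/L.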

[10] = Drug level in rat synovial fluid lavage dosed directly in to knee joints and measured within 30 mins by LC-MS method; format: ADME, organism-based; details: in vivo, other, 0.5 h; outline: as §4
[11] = Toxicity in Sprague-Dawley rat model of medial meniscal tear-induced osteoarthritis assessed as effect on body weight at 5 to 10 uM administered intra-articularly into operated knee twice per week for 3 consecutive weeks and measured at week 4; details: in vivo, other; outline: as §3
[12] = Systemic toxicity in Sprague-Dawley rat model of medial meniscal tear-induced osteoarthritis at 5 to 10 uM administered intra-articularly into operated knee twice per week for 3 consecutive weeks and measured at week 4; details: in vivo, other; outline: as §3
Homo sapiens [13] = organism: Homo sapiens; assay: Induction of chondrogenesis in normal human articular chondrocytes at 500 nM preincubated for 30 mins followed by medium replacement and measured after 3 days by Alcian blue-staining based assay; format: functional, cell-based
Outline: (§5)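 Normal human articular chondrocytes were stimulated with agonist for 30 min, then the medium was replaced. After 3 days' culture, cells were fixed in 95% methanol and stained overnight with 0.1% Alcian blue 8GS in 0.1 N HCl. Dye was extracted with 6 M guanidine-HCl for 2 h at room temperature and read at OD 600 nm.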

Homo sapiens [14] = organism: Homo sapiens; assay: Induction of chondrogenesis in normal human articular chondrocytes at <500 nM preincubated for 30 mins followed by medium replacement and measured after 3 days by Alcian blue-staining based assay; format: functional, cell-based; outline: as §5
[15] = biological target: T1, Transient receptor potential cation channel subfamily V member 4; assay: Agonist activity at recombinant human TRPV4 expressed in HEK293 cells assessed as increase in intracellular calcium level at 10 uM after 30 mins by Fura-2 AM/Pluronic F-127 probe based fluorescence assay relative to control; format: cell-based; outline: as §2
[16] = Protein binding in plasma (unknown origin); format: ADME, cell-free
Rattus norvegicus [17] = assay: Anti-osteoarthritis activity in Sprague-Dawley rat model of medial meniscal tear-induced osteoarthritis assessed as decrease in length of damage area at 5 to 10 uM administered intra-articularly into operated knee twice per week for 3 consecutive weeks and measured at week 4; format: functional, organism-based
Outline: (§6)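 Male Sprague-Dawley rats, 8 weeks old. Medial meniscus cut through to mimic a complete tear. One week after surgery, rats were grouped by body weight: sham, MT vehicle, 5 μM, 10 μM. 50 µL saline or drug was injected intra-articularly into the operated knee twice weekly for 3 weeks, and knees were harvested at week 4. Sections of 5 μm were stained with safranin-O/Fast Green, and damaged width on the medial tibial plateau was measured by micrometer. Analysis by Dunnett's test; n = 5–15 per group.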

Homo sapiens [18] = organism: Homo sapiens; assay: Induction of chondrogenesis in normal human articular chondrocytes at 62.5 nM preincubated for 30 mins followed by medium replacement and measured after 3 days by Alcian blue-staining based assay; format: functional, cell-based; outline: as §5
Rattus norvegicus [19] = assay: Anti-osteoarthritis activity in Sprague-Dawley rat model of medial meniscal tear-induced osteoarthritis assessed as reduction in erosion of tibial plateau cartilage at 5 to 10 uM administered intra-articularly into operated knee twice per week for 3 consecutive weeks and measured at week 4; format: functional, organism-based; outline: as §6
Rattus norvegicus [20] = assay: Induction of SOX9 mRNA expression in Sprague-Dawley rat model of medial meniscal tear-induced osteoarthritis at 5 to 10 uM administered intra-articularly into operated knee twice per week for 3 consecutive weeks measured after 21 days by RT-qPCR analysis; format: functional, organism-based
Rattus norvegicus [21] = assay: Bone anabolic effect in Sprague-Dawley rat model of medial meniscal tear-induced osteoarthritis assessed as induction of new extracellular matrix generation at 10 uM administered intra-articularly into operated knee twice per week for 3 consecutive weeks and measured at week 4 by safranin-O/Fast Green staining-based microscopic analysis; format: functional, organism-based
Rattus norvegicus [22] = assay: Induction of aggrecan mRNA expression in Sprague-Dawley rat model of medial meniscal tear-induced osteoarthritis at 5 to 10 uM administered intra-articularly into operated knee twice per week for 3 consecutive weeks measured after 21 days by RT-qPCR analysis; format: functional, organism-based

| SMILES | Activity [1] [%] | EC50 [2] [nM] | ECmax [3] [nM] | further results |
| --- | --- | --- | --- | --- |
| Cc1ccccc1-n1c(N2CCN(C)CC2)nc2c(Cl)cccc2c1=O | 0.4 | – | – | – |
| CN1CCN(c2nc3c(F)cccc3c(=O)n2-c2ccc(Cc3ccccc3)cc2)CC1 | – | 670 | 312 | Activity [4]: 1.5%; solubility [5]: 553 µg/mL (≈ 1290 µM) |
| CN1CCN(c2nc3c(F)cccc3c(=O)n2-c2ccc(OC(F)(F)F)cc2)CC1 | – | 280 | 625 | Activity [4]: 2.2%; solubility [5]: 951 µg/mL (≈ 2250 µM) |
| CN1CCN(c2nc3c(F)cccc3c(=O)n2-c2ccc(SC(F)(F)F)cc2)CC1 | – | 200 | 156 | Activity (Homo sapiens [6]): Active; Activity [4]: 3.1%; solubility [5]: 952 µg/mL (≈ 2170 µM) |
| CCOC(=O)c1ccc(-n2c(N3CCN(C(C)C)CC3)nc3c(F)cccc3c2=O)cc1 | 1.9 | – | – | – |
| CN1CCN(c2nc3c(F)cccc3c(=O)n2-c2ccc(Oc3ccc(F)cc3)cc2)CC1 [listing 1 of 2 here] | – | 60 | – | Activity [7]: Non-Toxic; solubility [5]: 743 µg/mL (≈ 1660 µM); Activity (HL-60): Non-Toxic |
| CN1CCN(c2nc3c(F)cccc3c(=O)n2-c2ccc(Oc3ccccc3)cc2)CC1 | – | 125 | 39 | Activity [4]: 0.6%; solubility [5]: 745 µg/mL (≈ 1730 µM) |
| Cc1cccc(-n2c(N3CCN(C)CC3)nc3c(Cl)cccc3c2=O)c1 | 1.5 | – | – | – |
| COc1ccc(-n2c(N3CCN(C)CC3)nc3cc(F)ccc3c2=O)cc1 | 42.2 | 4700 | 5000 | – |
| COc1cccc2c(=O)n(-c3ccc(C)cc3)c(N3CCN(C)CC3)nc12 | 1.3 | – | – | – |
| CN1CCN(c2nc3c(F)cccc3c(=O)n2-c2ccc(Oc3ccc(F)cc3)cc2)CC1.Cl | – | – | – | Activity [8]: Non-Toxic; Drug uptake [9]: Not Active; Drug uptake [10]: Active; Activity [11]: Non-Toxic; Activity [12]: Non-Toxic |
| CCOC(=O)c1ccc(-n2c(N(C)C3CCN(C)C3)nc3c(F)cccc3c2=O)cc1 (stereo not drawn) | 0.3 | – | – | – |
| CN1CCN(c2nc3cc(F)ccc3c(=O)n2-c2ccc(C(F)(F)F)cc2)CC12CC2 | 1.2 | – | – | – |
| CC(C)C[C@H](NC(=O)c1cc2ccccc2s1)C(=O)NCCCN(C)S(=O)(=O)c1ccc(Cl)cc1Cl | – | 740 | 312 | Activity (Homo sapiens [13]): Active; solubility [5]: 3.6 µg/mL (≈ 6.31 µM); Activity (Homo sapiens [14]): inactive |
| COc1ccc(-n2c(N(C)CCN(C)C)nc3cc(F)ccc3c2=O)cc1 | 0 | – | – | – |
| CCN1CCN(c2nc3cc(F)ccc3c(=O)n2-c2ccc(OC)cc2)CC1 | 41 | 12200 | – | – |
| CCOC(=O)c1ccc(-n2c(N3CCN(C)CC3)nc3c(F)cccc3c2=O)cc1 | – | 920 | 625 | – |
| CCOC(=O)c1ccc(-n2c(N3CCN(C)CC3)nc3c(Br)cccc3c2=O)cc1 | 7.8 | – | – | – |

| SMILES | Activity [1] [%] | EC50 [2] [nM] | ECmax [3] [nM] | further results |
| --- | --- | --- | --- | --- |
| CN1CCN(c2nc3c(Cl)cccc3c(=O)n2-c2ccc(Cl)cc2)CC1 | 19.9 | – | – | ECmax [15]: 19% |
| Cc1ccc(-n2c(N3CCN(C)CC3)nc3c(Cl)cccc3c2=O)cc1 | 9 | – | – | – |
| CCOC(=O)c1ccc(-n2c(N3CCN(C)CC3)nc3c(Cl)cccc3c2=O)cc1 | 29.4 | – | – | – |
| CN1CCN(c2nc3ccc(F)cc3c(=O)n2-c2ccc(OC(F)(F)F)cc2)CC1 | – | 2060 | 2500 | Activity [4]: 5% |
| CN1CCN(c2nc3cc(F)ccc3c(=O)n2-c2ccc(C(F)(F)F)cc2)CC1=O | 1.8 | – | – | – |
| CN1CCN(c2nc3c(F)cccc3c(=O)n2-c2ccc(C(F)(F)F)cc2)CC1 | – | 1440 | 2500 | – |
| CC(C)C[C@H]1CN(c2nc3cc(F)ccc3c(=O)n2-c2ccc(C(F)(F)F)cc2)CCN1C | 0.9 | – | – | – |
| CN1CCN(c2nc3cc(F)ccc3c(=O)n2-c2ccc(C(F)(F)F)cc2)CC1(C)C | 5 | > 30000 | 10000 | – |
| CC(C)c1ccc(-n2c(N3CCN(C)CC3)nc3c(F)cccc3c2=O)cc1 | – | 910 | 2500 | – |
| CN1CCN(c2nc3cccc(F)c3c(=O)n2-c2ccc(OC(F)(F)F)cc2)CC1 | – | 1180 | 1250 | Activity [4]: 3.7% |
| CC(C)[C@H]1CN(c2nc3cc(F)ccc3c(=O)n2-c2ccc(C(F)(F)F)cc2)CCN1C | – | > 30000 | 5000 | – |
| CN1CCN(c2nc3c(F)cccc3c(=O)n2-c2ccc(OC3CCOCC3)cc2)CC1 | – | 870 | 2500 | fraction unbound [16]: 0.297; Activity [4]: 8.7%; solubility [5]: 1110 µg/mL (≈ 2520 µM) |
| CN1CCN(c2nc3c(F)cccc3c(=O)n2-c2ccc(Oc3ccc(F)cc3)cc2)CC1 [listing 2 of 2 here] | – | – | 20 | Activity (Homo sapiens [6]): Active; Activity (Rattus norvegicus [17]): Dose-dependent effect; Activity (Homo sapiens [18]): Active; Activity (Rattus norvegicus [19]): Dose-dependent effect; Activity [4]: 0.6%; Activity (Rattus norvegicus [20]): Dose-dependent effect; Activity (Rattus norvegicus [21]): Active; Activity (Rattus norvegicus [22]): Dose-dependent effect |
| CC(C)C[C@H](NC(=O)c1cc2ccccc2s1)C(=O)N1CCN(C(=O)[C@H](CO)NS(=O)(=O)c2ccc(Cl)cc2Cl)CC1 | – | 49 | – | – |
| COc1ccc(-n2c(N3CCNCC3)nc3cc(F)ccc3c2=O)cc1 | 1.8 | – | – | – |
| COc1ccc(-n2c(N3CCN(C)CC3)nc3ccccc3c2=O)cc1 | 13.2 | – | – | – |
| CCOC(=O)c1ccc(-n2c(N3CCC(N(C)C)C3)nc3c(F)cccc3c2=O)cc1 (stereo not drawn) | 2.2 | – | – | – |
| CN1CCN(c2nc3cc(F)ccc3c(=O)n2-c2ccc(OC(F)(F)F)cc2)CC1 | – | 663 | 625 | Activity [4]: 6.2% |
